Measurements reported in ChEMBL document CHEMBL1156664, “Frajunolides E-K, briarane diterpenes from Junceella fragilis” (J Nat Prod, 2008).
≈ marks a conversion by molar mass, not a printed value.

Experiments:
[1] = Antiinflammatory activity against FMLP/CB stimulated human neutrophils assessed as inhibition of superoxide anion generation at 10 ug/mL relative to control; type: functional; conditions: Neutrophil
Method in brief: (§1)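 Human neutrophils were isolated by dextran sedimentation and Ficoll centrifugation. Cells were given 0.5 mg/mL ferricytochrome c and 1 mM Ca2+, equilibrated 2 min at 37 °C, then treated with compound for 5 min. CB (1 µg/mL) was added 3 min before 100 nM FMLP for 10 min. Superoxide was measured as SOD-inhibitable ferricytochrome c reduction. Mean ± SEM, n = 3.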

HEp-2 = assay: Cytotoxicity against human Hep2 cells by MTT assay; type: functional, cell-based
WiDr = assay: Cytotoxicity against human WiDr cells by MTT assay; type: functional, cell-based
[2] = Cytotoxicity against human Doay cells by MTT assay; type: functional, cell-based
[3] = Antiinflammatory activity against FMLP/CB stimulated human neutrophils assessed as inhibition of elastase release at 10 ug/mL relative to control; type: functional; conditions: Neutrophil
Method in brief: (§2)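 Neutrophils were supplemented with 100 µM MeO-Suc-Ala-Ala-Pro-Val-p-nitroanilide at 6 × 10^5/mL, equilibrated 2 min at 37 °C, then given compound for 5 min. They were activated with FMLP (100 nM)/CB (0.5 µg/mL), and A405 was followed continuously. The initial rate is expressed relative to the FMLP/CB-activated DMSO control. Mean ± SEM, n = 3.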

HeLa = assay: Cytotoxicity against human HeLa cells by MTT assay; type: functional, cell-based
[4] = Antiinflammatory activity against FMLP/CB stimulated human neutrophils assessed as inhibition of superoxide anion generation relative to control; type: functional, cell-based; conditions: Neutrophil; method in brief: as §1
[5] = Antiinflammatory activity against FMLP/CB stimulated human neutrophils assessed as inhibition of elastase release relative to control; type: functional, cell-based; conditions: Neutrophil; method in brief: as §2

| Structure (SMILES) | inhibition at 10 µg/mL [1] [%] | IC50 (HEp-2) [µg/mL] | IC50 (WiDr) [µg/mL] | IC50 [2] [µg/mL] | inhibition at 10 µg/mL [3] [%] | IC50 (HeLa) [µg/mL] | IC50 [4] [µg/mL] | IC50 [5] [µg/mL] |
| --- | --- | --- | --- | --- | --- | --- | --- | --- |
| C=C1[C@@H]2[C@H](OC(C)=O)[C@@]3(O)[C@H](/C=C(/C)CC[C@H](OC(C)=O)[C@@]2(C)[C@@H](OC(C)=O)C[C@H]1OC(=O)CC)OC(=O)[C@@H]3C (relative stereo) [FRAJUNOLIDE J] | 20.1 | > 20 | > 20 | > 20 | 19.9 | > 20 | – | – |
| C=C1CC[C@H](OC(C)=O)[C@]2(C)[C@@H](OC(=O)COC(=O)CC(C)C)/C=C\C(=C)[C@H](Cl)[C@@H]3OC(=O)[C@H](C)[C@@]3(O)[C@@H](OC(C)=O)[C@@H]12 (relative stereo) [FRAJUNOLIDE K] | 2.4 | > 20 | > 20 | > 20 | 8 | > 20 | – | – |
| O=c1c(-c2ccc(O)cc2)coc2cc(O)cc(O)c12 [GENISTEIN] | 65 | – | – | – | 51.6 | – | – | – |
| C=C1C[C@H](OC(C)=O)[C@H](OC(C)=O)[C@]2(C)[C@@H](OC(C)=O)CC/C(C)=C\[C@@H]3OC(=O)[C@H](C)[C@@]3(O)[C@@H](OC(C)=O)[C@@H]12 (relative stereo) [FRAJUNOLIDE E] | – | > 20 | > 20 | > 20 | – | > 20 | 17.5 (≈ 31.8 µM) | 27.4 (≈ 49.8 µM) |
| C=C1/C=C\[C@H](OC(=O)COC(=O)CC(C)C)[C@@]2(C)[C@@H](OC(C)=O)CC[C@]3(CO3)[C@@H]2[C@H](OC(C)=O)[C@]2(O)[C@@H](C)C(=O)O[C@H]2[C@H]1Cl (relative stereo) [FRAJUNOLIDE G] | -7.5 | > 20 | > 20 | > 20 | 8.3 | > 20 | – | – |
| C=C1/C=C/[C@H](OC(C)=O)[C@@]2(C)[C@@H](OC(C)=O)[C@@H](OC(C)=O)C[C@]3(CO3)[C@@H]2[C@H](OC(C)=O)[C@]2(O)[C@@H](C)C(=O)O[C@H]2[C@H]1Cl (relative stereo) [FRAJUNOLIDE I] | -10.3 | > 20 | > 20 | > 20 | 18.2 | > 20 | – | – |
| C=C1C[C@H](OC(C)=O)[C@H](OC(C)=O)[C@]2(C)[C@@H](OC(C)=O)/C=C/C(=C)[C@H](Cl)[C@@H]3OC(=O)[C@H](C)[C@@]3(O)[C@@H](OC(C)=O)[C@@H]12 (relative stereo) [FRAJUNOLIDE H] | -1.9 | > 20 | > 20 | > 20 | 0.1 | > 20 | – | – |
| CC[C@@]1(O)C(=O)OCc2c1cc1n(c2=O)Cc2cc3ccccc3nc2-1 [CAMPTOTHECIN] | – | 0.02 (≈ 0.0574 µM) | 0.07 (≈ 0.201 µM) | 0.08 (≈ 0.23 µM) | – | 0.19 (≈ 0.545 µM) | – | – |
| C=C1C[C@H](OC(C)=O)[C@H](OC(C)=O)[C@]2(C)[C@@H](OC(C)=O)C[C@@]3(O)O[C@]4([C@@H](C)C(=O)O[C@H]4[C@@H](Cl)C3=C)[C@@H](OC(C)=O)[C@@H]12 (relative stereo) [FRAJUNOLIDE F] | 7.4 | > 20 | > 20 | > 20 | 10.4 | > 20 | – | – |
